Source: ChEMBL document CHEMBL4304781, “Development of Highly Selective Pyrimidine-Based Aldosterone Synthase (CYP11B2) Inhibitors” (ACS Med Chem Lett, 2019)
Values after ≈ are worked out from the molar mass of the structure shown.

How the values were obtained:
[1] = molecular target: T1, Cytochrome P450 11B2, mitochondrial (Homo sapiens, UniProt P19099); experiment: Inhibition of human recombinant CYP11B2 using deoxycorticosterone as substrate incubated for 90 mins by cell-based HPLC analysis
T1 sequence (P19099 whole entry): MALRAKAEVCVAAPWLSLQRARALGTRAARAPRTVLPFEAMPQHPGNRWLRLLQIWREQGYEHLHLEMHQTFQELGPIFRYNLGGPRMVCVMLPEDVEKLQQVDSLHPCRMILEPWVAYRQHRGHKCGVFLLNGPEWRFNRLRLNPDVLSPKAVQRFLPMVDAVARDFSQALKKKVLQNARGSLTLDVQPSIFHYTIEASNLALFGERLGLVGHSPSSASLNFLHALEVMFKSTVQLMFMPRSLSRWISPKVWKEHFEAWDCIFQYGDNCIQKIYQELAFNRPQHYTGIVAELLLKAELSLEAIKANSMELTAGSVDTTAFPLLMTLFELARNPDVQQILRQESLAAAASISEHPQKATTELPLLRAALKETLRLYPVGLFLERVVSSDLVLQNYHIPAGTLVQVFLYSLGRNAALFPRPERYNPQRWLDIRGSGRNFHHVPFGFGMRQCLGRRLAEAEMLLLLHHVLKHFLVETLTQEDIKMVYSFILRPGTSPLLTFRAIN
Method in brief: (§1)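 Recombinant human CYP11B2 or CYP11B1. Substrate and product steroids both monitored by HPLC-MS. Selectivity taken as CYP11B1 IC50 / CYP11B2 IC50.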

[2] = molecular target: T2, Cytochrome P450 11B1, mitochondrial (Homo sapiens, UniProt P15538); experiment: Inhibition of human recombinant CYP11B1 using deoxycortisol as substrate incubated for 60 mins by cell-based HPLC analysis; format: ADME; method in brief: as §1
T2 sequence (P15538 whole entry): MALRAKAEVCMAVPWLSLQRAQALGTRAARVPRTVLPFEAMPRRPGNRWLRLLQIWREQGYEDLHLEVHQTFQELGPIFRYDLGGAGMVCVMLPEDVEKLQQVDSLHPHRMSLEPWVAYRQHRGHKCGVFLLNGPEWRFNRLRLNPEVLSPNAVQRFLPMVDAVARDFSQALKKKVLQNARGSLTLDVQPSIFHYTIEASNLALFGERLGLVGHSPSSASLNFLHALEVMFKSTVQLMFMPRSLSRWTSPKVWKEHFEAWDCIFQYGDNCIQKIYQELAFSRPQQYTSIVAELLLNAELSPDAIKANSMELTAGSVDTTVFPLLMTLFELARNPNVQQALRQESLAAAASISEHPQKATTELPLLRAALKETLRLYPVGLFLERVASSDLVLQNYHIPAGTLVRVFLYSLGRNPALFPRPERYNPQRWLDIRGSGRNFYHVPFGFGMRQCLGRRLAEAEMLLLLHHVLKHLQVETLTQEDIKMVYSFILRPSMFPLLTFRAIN

Homo sapiens [3] = species: Homo sapiens; experiment: Selectivity index, ratio of IC50 for human recombinant CYP11B1 to IC50 for human recombinant CYP11B2; method in brief: as §1
[4] = Stability in cynomolgus monkey liver microsomes assessed as parent compound remaining at 1 uM measured after 65 mins by LC/MS-MS analysis; format: ADME, Macaca fascicularis, Microsome; conditions: read-out: Stability
Method in brief: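 Parent compound percentage remaining after 65 min incubation with cynomolgus monkey liver microsomes.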

[5] = Cmax in cynomolgus monkey at 1 mg/kg, po measured after 24 or 72 hrs; format: ADME, organism-based, Macaca fascicularis; design: dose 1 mg/kg, route oral; conditions: in vivo
Method in brief: (§2)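 Male cynomolgus monkeys dosed orally at 1 mg/kg in 0.5% CMC, 0.1% Tween-80, 1% DMSO. Plasma drug concentrations followed out to 24 or 72 h. Cmax, Tmax, AUC0-24 and t1/2 derived from plasma levels.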

[6] = Tmax in cynomolgus monkey at 1 mg/kg, po measured after 24 or 72 hrs; format: ADME, organism-based, Macaca fascicularis; conditions: in vivo; method in brief: as §2
[7] = AUC (0 to 24 hrs) in cynomolgus monkey at 1 mg/kg, po measured after 24 or 72 hrs; format: ADME, organism-based, Macaca fascicularis; design: time < 24 hr, dose 1 mg/kg, route oral; conditions: in vivo; method in brief: as §2
[8] = Half life in cynomolgus monkey at 1 mg/kg, po measured after 24 or 72 hrs; format: ADME, organism-based, Macaca fascicularis; conditions: in vivo; method in brief: as §2
Cynomolgus monkey [9] = experiment: Effect on ACTH-induced 11-deoxycortisol level in cynomolgus monkey at 0.2 to 3 mg/kg, po administered 10 mins prior to ACTH stimulation for 7 days; format: ADME, organism-based, Macaca fascicularis; conditions: in vivo
Method in brief: (§3)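 Conscious male cynomolgus monkeys. Day 1: vehicle, then ACTH challenge to drive adrenal steroidogenesis. Repeated after 7-day recovery with oral compound at 0.2, 1 and 3 mg/kg given 10 min before ACTH. Plasma aldosterone, cortisol, DOC and 11-deoxycortisol measured and AUCs calculated. Day 8 change expressed against each animal's own day 1 steroid AUC.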

Cynomolgus monkey [10] = experiment: In vivo inhibition of CYP11B2 in cynomolgus monkey assessed as reduction in ACTH-induced plasma aldosterone AUC administered orally 10 mins prior to ACTH stimulation for 7 days; format: functional, organism-based; conditions: Macaca fascicularis; method in brief: as §3
Cynomolgus monkey [11] = experiment: In vivo inhibition of CYP11B2 in cynomolgus monkey assessed as reduction in ACTH-induced plasma aldosterone AUC at 1 mg/kg, po administered 10 mins prior to ACTH stimulation for 7 days relative to control; format: functional; conditions: Macaca fascicularis; method in brief: as §3
Cynomolgus monkey [12] = experiment: In vivo inhibition of CYP11B2 in cynomolgus monkey assessed as reduction in ACTH-induced plasma aldosterone AUC at 0.2 mg/kg, po administered 10 mins prior to ACTH stimulation for 7 days relative to control; format: functional; conditions: Macaca fascicularis; method in brief: as §3
Cynomolgus monkey [13] = experiment: In vivo inhibition of CYP11B2 in cynomolgus monkey assessed as reduction in ACTH-induced plasma aldosterone AUC at 3 mg/kg, po administered 10 mins prior to ACTH stimulation for 7 days relative to control; format: functional; conditions: Macaca fascicularis; method in brief: as §3
Cynomolgus monkey [14] = experiment: Effect on ACTH-induced DOC level in cynomolgus monkey at 0.2 to 3 mg/kg, po administered 10 mins prior to ACTH stimulation for 7 days; format: ADME, organism-based, Macaca fascicularis; conditions: in vivo; method in brief: as §3
Aromatase = molecular target: T3, Aromatase (Homo sapiens, UniProt P11511); experiment: Inhibition of CYP19 (unknown origin)
T3 sequence (P11511 whole entry): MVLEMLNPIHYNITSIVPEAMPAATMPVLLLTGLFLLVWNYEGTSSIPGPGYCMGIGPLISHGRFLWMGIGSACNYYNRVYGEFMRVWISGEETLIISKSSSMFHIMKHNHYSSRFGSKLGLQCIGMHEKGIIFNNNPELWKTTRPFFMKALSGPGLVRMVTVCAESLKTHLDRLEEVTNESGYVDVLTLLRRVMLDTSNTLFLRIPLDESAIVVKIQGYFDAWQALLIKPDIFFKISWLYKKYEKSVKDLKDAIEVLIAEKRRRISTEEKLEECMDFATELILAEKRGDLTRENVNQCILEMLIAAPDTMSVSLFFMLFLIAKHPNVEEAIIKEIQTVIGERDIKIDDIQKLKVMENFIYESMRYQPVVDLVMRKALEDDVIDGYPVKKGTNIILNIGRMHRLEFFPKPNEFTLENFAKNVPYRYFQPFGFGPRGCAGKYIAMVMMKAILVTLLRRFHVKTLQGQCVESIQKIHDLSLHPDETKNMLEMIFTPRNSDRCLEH

Homo sapiens [15] = species: Homo sapiens; experiment: Selectivity index, ratio of IC50 for CYP19 (unknown origin) to IC50 for human recombinant CYP11B2
Homo sapiens [16] = species: Homo sapiens; experiment: Selectivity index, ratio of IC50 for CYP2C19 (unknown origin) to IC50 for human recombinant CYP11B2
Homo sapiens [17] = species: Homo sapiens; experiment: Selectivity index, ratio of IC50 for CYP3A4 (unknown origin) to IC50 for human recombinant CYP11B2
Homo sapiens [18] = species: Homo sapiens; experiment: Selectivity index, ratio of IC50 for CYP2C9 (unknown origin) to IC50 for human recombinant CYP11B2
Homo sapiens [19] = species: Homo sapiens; experiment: Selectivity index, ratio of IC50 for CYP17 (unknown origin) to IC50 for human recombinant CYP11B2
Homo sapiens [20] = species: Homo sapiens; experiment: Selectivity index, ratio of IC50 for CYP2D6 (unknown origin) to IC50 for human recombinant CYP11B2
Macaca fascicularis = species: Macaca fascicularis; experiment: Selectivity index, ratio of IC50 for cynomolgus monkey CYP11B1 to IC50 for cynomolgus monkey CYP11B2
[21] = Inhibition of cynomolgus monkey CYP11B2; design: species or system Macaca fascicularis
[22] = Inhibition of cynomolgus monkey CYP11B1; format: ADME, Macaca fascicularis
[23] = Thermodynamic solubility in phosphate free buffer pH 7.4 incubated for 24 hrs by HPLC/LCMS-MS based shake flask method; format: physicochemical; conditions: read-out: Therm_solubility
[24] = Fraction unbound in cynomolgus monkey plasma incubated for 6 hrs by HPLC-MS/MS analysis; format: ADME, cell-free, Macaca fascicularis
Cynomolgus monkey [25] = experiment: Effect on ACTH-induced cortisol level in cynomolgus monkey at 0.2 to 3 mg/kg, po administered 10 mins prior to ACTH stimulation for 7 days; format: ADME, organism-based, Macaca fascicularis; conditions: in vivo; method in brief: as §3

N#Cc1ncncc1-c1nc2cc(F)c(F)cc2n1C1CC1
IC50 [1]: 13 nM
IC50 [2]: 4990 nM
Ratio IC50 (Homo sapiens [3]): 383
remaining at 65 min, 1 µM [4]: 85%

Cc1ncncc1-c1nc2cc(F)c(F)cc2n1C1CC1
Ratio IC50 (Homo sapiens [3]): 244
remaining at 65 min, 1 µM [4]: 72%
Cmax [5]: 1260 nM
Tmax [6]: 0.5 h
AUC(0-t) at 24 h [7]: 3 µM·h
half-life [8]: 4.2 h

CC(F)(F)c1ncncc1-c1nc2cc(F)c(F)cc2n1C1CC1
IC50 [1]: 50 nM
IC50 [2]: 5720 nM
Ratio IC50 (Homo sapiens [3]): 114

Fc1cc2nc(-c3cncnc3C3CC3)n(C3CC3)c2cc1F
IC50 [1]: 172 nM
IC50 [2]: > 10000 nM
Ratio IC50 (Homo sapiens [3]): > 58

N#Cc1ccc2nc(-c3cncnc3C(F)(F)F)n(C3CC3)c2c1
IC50 [1]: 16 nM
IC50 [2]: 4170 nM
Ratio IC50 (Homo sapiens [3]): 261
remaining at 65 min, 1 µM [4]: 62%

Fc1ccc2nc(-c3cncnc3)n(C3CC3)c2c1
Ratio IC50 (Homo sapiens [3]): 136

CCc1ncncc1-c1nc2cc(F)c(F)cc2n1C1CC1
IC50 [1]: 8 nM
IC50 [2]: 3330 nM
Ratio IC50 (Homo sapiens [3]): 416
remaining at 65 min, 1 µM [4]: 78%

Fc1ccc2nc(-n3ccnn3)n(C3CC3)c2c1
IC50 [1]: 1060 nM
IC50 [2]: 9070 nM
Ratio IC50 (Homo sapiens [3]): 8.5

N#Cc1ccc2nc(-c3cncnc3C(F)F)n(C3CC3)c2c1
IC50 [1]: 9 nM
IC50 [2]: 2030 nM
Ratio IC50 (Homo sapiens [3]): 226
remaining at 65 min, 1 µM [4]: 84%
Cmax [5]: 1000 nM
Tmax [6]: 2 h
AUC(0-t) at 24 h [7]: 8.3 µM·h
half-life [8]: 5.4 h

Fc1ccc2nc(-c3cncs3)n(C3CC3)c2c1
IC50 [1]: 62 nM
IC50 [2]: 4520 nM
Ratio IC50 (Homo sapiens [3]): 73

Fc1ccc2nc(-c3cccnn3)n(C3CC3)c2c1
IC50 [1]: 412 nM
IC50 [2]: > 10000 nM
Ratio IC50 (Homo sapiens [3]): > 24

Fc1cc2nc(-c3cncnc3C(F)(F)F)n(C3CC3)c2cc1F
Activity (Cynomolgus monkey [9]): Non-Toxic
inhibition (Cynomolgus monkey [10]): Dose-dependent effect
inhibition in vivo at 1 mg/kg (Cynomolgus monkey [11]): 88%
inhibition in vivo at 0.2 mg/kg (Cynomolgus monkey [12]): 68%
inhibition in vivo at 3 mg/kg (Cynomolgus monkey [13]): 93%
Activity (Cynomolgus monkey [14]): Non-Toxic
IC50 (Aromatase): 6440 nM
IC50 [1]: 25 nM
IC50 [2]: 4770 nM
Ratio IC50 (Homo sapiens [3]): 190
remaining at 65 min, 1 µM [4]: 99%
Cmax [5]: 410 nM
Tmax [6]: 2 h
AUC(0-t) at 24 h [7]: 7.8 µM·h
half-life [8]: 30 h
Ratio IC50 (Homo sapiens [15]): 250
Ratio IC50 (Homo sapiens [16]): > 1000
Ratio IC50 (Homo sapiens [17]): > 1000
Ratio IC50 (Homo sapiens [18]): > 1000
Ratio IC50 (Homo sapiens [19]): > 1000
Ratio IC50 (Homo sapiens [20]): > 1000
Ratio IC50 (Macaca fascicularis): 702
IC50 [21]: 13 nM
IC50 [22]: 8850 nM
solubility thermodynamic at 24 h [23]: 9 µM (≈ 3.06 µg/mL)
fraction unbound at 6 h [24]: 0.16
Activity (Cynomolgus monkey [25]): Non-Toxic
